Laboratory results published in ChEMBL document CHEMBL1955820, “Diazeniumdiolated carbamates: a novel class of nitric oxide donors” (Bioorg Med Chem, 2012).

Experiments:
[1] = Prodrug activation in human TERT immortalized BJ-5ta cells assessed as intracellular NO-release by measuring increase in fluorescence at 10 uM after 90 mins by DAF-FM diacetate-based fluorescence assay relative to control; format: cell-based; details: htert-bj, 1.5 h
Outline: (§1)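 BJ-5ta cells, grown in DMEM:199 medium (4:1) with 10% fetal calf serum, were loaded with 2.5 µM DAF-FM diacetate in HBSS for 30 min at 37 °C, 5% CO2, then rinsed into fresh HBSS. Compound in DMSO was added at 10 µM final for 90 min, with DMSO as control. Fluorescence was read at ex 485/em 525 nm. Mean of 16 independent experiments.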

[2] = test system: U-937; assay: Prodrug activation in human U937 cells assessed as intracellular NO-release by measuring increase in fluorescence at 10 uM after 90 mins by DAF-FM diacetate-based fluorescence assay relative to control; format: cell-based; details: u-937, 1.5 h
Outline: (§2)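 U937 cells in RPMI 1640 with 10% fetal calf serum at 37 °C, 5% CO2. Probe loading used 2.5 µM DAF-FM diacetate in HBSS for 30 min. Cells were then spun down, rinsed and resuspended in fresh HBSS. Compound in DMSO was added at 10 µM final for 90 min, with DMSO as control. Fluorescence was read at ex 485/em 525 nm.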

[3] = Prodrug activation in PBS assessed as production of nitrous oxide per mol of prodrug by gas chromatography in presence of GSH; details: buffer
Outline: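 Glutathione-activated release in pH 7.4 buffer with 3.6–3.9 mM GSH and 50 µM DTPA, argon-sparged, at 37 °C. Prodrug was injected from a 10 mM DMSO stock. N2O was measured by GC with electron capture detection on a packed ShinCarbon column: 90 to 200 °C at 20 °C/min, He carrier 30 mL/min.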

[4] = Drug uptake in human TERT immortalized BJ-5ta cells by DAF-FM diacetate-based fluorescence assay; format: ADME, cell-based; details: htert-bj; outline: as §1
[5] = test system: U-937; assay: Drug uptake in human U937 cells by DAF-FM diacetate-based fluorescence assay; format: ADME, cell-based; outline: as §2

| Structure (SMILES) | fold change (FC) [1] | fold change (FC) [2] | Drug metabolism [3] [mol/mol] | Drug uptake [4] | Drug uptake [5] |
| --- | --- | --- | --- | --- | --- |
| CCOC(=O)N1CCN(/[N+]([O-])=N/Oc2ccc([N+](=O)[O-])cc2[N+](=O)[O-])CC1 | 5.48 | 2.64 | – | – | – |
| CC(C)N(C(=O)OC(C)(C)C)/[N+]([O-])=N/Oc1ccc([N+](=O)[O-])cc1[N+](=O)[O-] | 49.67 | 10.5 | 0.02 | Active | Active |
| CC(=O)OCO/N=[N+](\[O-])N(C(=O)OC(C)(C)C)C(C)C | 7.29 | 5.56 | – | Active | Active |
